Source: PubChem (several laboratories)
NPY2 pot ag: human NPY-Y2 potentiation or agonism, primary screen; activation, % at 3.6 µM; cells expressing NPY-Y2, potentiator/agonist read-out; AID 1359; P49146; 0.45% of 220,000 active; in the data active means activation above about 27%;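 further: cells stimulated with NPY near EC25 plus isoproterenol at EC100; 0% = vehicle plus submaximal agonist and 100% = vehicle plus saturating agonist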
RAM inhibit: blocks the yeast RAM network; S. cerevisiae dse1pr::URA3 reporter, 5-FOA growth OD615, 2 d; analog-sensitive cbk1-as2 kinase mutant strain; inhibition, % at 50 µM; 1.8% of 190,000 active; AID 868;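 active means inhibition above a set limit, 3 SD over mean compound inhibition, cut at about 8.4% in these data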;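 further: 0% = DMSO-only wells with no growth and 100% = 10 µM 1-NA-PP1 full growth; inhibition rescues growth on 5-FOA so higher OD means more RAM inhibition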
NPY-Y2 antag: NPY-Y2 (human) receptor antagonism; P49146; NPY-Y2 expressing cells, antagonist mode; inhibition, % at 2.7 µM; 0.99% of 140,000 active; AID 793;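 further: 0% = vehicle with agonist challenge and 100% = reference antagonist with challenge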
WT yeast gro inh: growth inhibition of WT yeast, mitochondrial fusion screen; mitochondrial fusion phenotypic screen, WT strain; inhibition, % at 10 µM; 2.1% of 190,000 active; AID 1362; in the data active means inhibition above about 58%; tested in S. cerevisiae
NPY-Y1 antag: antagonists of human neuropeptide Y receptor Y1. P25929. HEK293-CNG Y1 cells, membrane potential fluorescence; NPY at EC95, then isoproterenol. inhibition, % at 3.6 µM. 1% of 200,000 active. AID 1040;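 active means inhibition above the campaign mean inhibition of all tested compounds plus 3 SD, cut at about 20% in these data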;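 further: 0% = DMSO wells given NPY plus isoproterenol and 100% = isoproterenol alone without NPY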
Target sequence (P25929 whole entry, looked up): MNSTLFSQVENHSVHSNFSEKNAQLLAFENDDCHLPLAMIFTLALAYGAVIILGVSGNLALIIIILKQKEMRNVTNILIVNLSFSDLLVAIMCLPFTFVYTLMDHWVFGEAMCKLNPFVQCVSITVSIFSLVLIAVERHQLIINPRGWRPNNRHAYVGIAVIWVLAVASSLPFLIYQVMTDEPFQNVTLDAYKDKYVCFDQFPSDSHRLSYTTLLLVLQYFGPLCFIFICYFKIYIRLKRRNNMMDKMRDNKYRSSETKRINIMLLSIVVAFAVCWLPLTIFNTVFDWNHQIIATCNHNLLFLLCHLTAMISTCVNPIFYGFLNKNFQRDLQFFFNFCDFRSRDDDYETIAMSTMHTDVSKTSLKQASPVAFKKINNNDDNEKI
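Test system: HEK293 cells co-expressing NPY Y1 receptor and cyclic-nucleotide gated channel; Also added: NPY (25 nM), isoproterenol (1 µM), Ro 20-1724 (25 µM); Compound dosing: one concentration, 3.6 µM, in 0.4% DMSO; Timing: dye 3 h, compound 60 min room temperature, stimulation 45 min; Technique: Membrane-potential fluorescent dye readout.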
NPY-Y1 PAM-ag: human NPY-Y1 potentiation or agonism, primary screen; P25929; NPY-Y1 expressing cells, potentiator/agonist activation; activation, % at 3.6 µM; 0.37% of 220,000 active; AID 1304; in the data active means activation above about 33%, passing the limit was not always enough;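 further: cells stimulated with NPY at EC10 then isoproterenol at EC100; 0% = low agonist plus stimulus and 100% = saturating agonist plus stimulus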
NPY1 antag conf: human NPY-Y1 antagonism, confirmation; shares compounds with NPY-Y1 antag; HEK293-CNG NPY-Y1, membrane potential fluorescence, cAMP; NPY challenge against isoproterenol-raised cAMP; inhibition, % at 3.6 µM; 21% of 1,200 active; AID 1254; in the data active means inhibition above about 20%;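 further: 0% = vehicle with agonist plus stimulus and 100% = stimulus alone without agonist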
NPY2 antag ctr: human NPY-Y2 antagonism in NPY-Y1 counter-screen; shares compounds with NPY-Y1 antag; HEK293 NPY-Y2 CNG membrane potential fluorescence; cells given NPY, then isoproterenol; inhibition, % at 3.6 µM; 28% of 1,200 active;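 further: 0% = DMSO with agonist challenge and 100% = reference antagonist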
The depositor's hits bear a star; x = no result shown. Sampled rows, rich in hits. Any-hit rate of the full collection: about 4.9%. Unless noted, no stated cut-off is given here; in the data, active means inhibition above about 17%; inactive means the rest.

SMILES	NPY2 pot ag	RAM inhibit	NPY-Y2 antag	WT yeast gro inh	NPY-Y1 antag	NPY-Y1 PAM-ag	NPY1 antag conf	NPY2 antag ctr
CCN(CC)S(=O)(=O)c1cccc(C(=O)N/N=C/c2c(C)nn(-c3ccccc3)c2Cl)c1	-1.0	6.5	5.8	-5.1	3.9	5.0	x	x
CNCc1cc(Cl)cc(OC)c1OC(C)C	-8.2	1.0	x	10.7	24.3*	-5.4	24.1*	9.8
CC(=O)N(C)C(c1ccc(N(C)C)cc1)c1nnnn1-c1c(C)cccc1C (configuration not stated)	0.4	2.4	6.5	-12.0	23.8*	-11.2	10.6	4.2
CCc1c(C)sc(NC(=O)c2cccs2)c1C(=O)OC(C)C	-16.0	5.3	3.6	19.0	20.4*	-19.0	10.0	18.4*
CC(C)CNC(C)C(=O)Nc1ccc(S(N)(=O)=O)cc1 (configuration not stated)	8.9	-0.2	x	2.4	-4.0	-2.0	x	x
COc1ccc(C(=O)O/N=C2\CCS(=O)(=O)c3sccc32)cc1	-5.6	3.0	x	-5.0	4.1	-16.1	x	x
Clc1ccc(-c2nn3c(C4COc5ccccc5O4)nnc3s2)cc1 (configuration not stated)	2.3	4.8	11.0	9.0	24.9*	-11.7	14.6	12.6
CCCCOc1cccc(OCCCC)c1C(=O)Nc1cc(C)on1	-9.8	0.5	11.1	2.7	51.3*	-55.0	21.7*	7.8
CCCCN(CC)CCCNC(=O)c1cn(CC)c2ccc(S(=O)(=O)N3CCc4ccccc4C3)cc2c1=O	-5.4	0.1	x	4.1	21.9*	-13.0	16.1	29.4*
c1ccc(-c2ccccc2OCCCN2CCCCCC2)cc1	-9.9	1.3	x	14.1	26.1*	-14.9	11.5	12.7
CCCCNC(=O)c1onc(CSc2cccc(OCC)c2)c1C(=O)O	-29.9	2.8	16.1	-5.8	22.3*	-46.4	15.4	13.8
COc1cc(C=O)ccc1OCCOCCOc1ccccc1Cl	1.9	1.0	2.0	-3.9	20.5*	-7.5	2.9	3.9
C[C@@H]1CN(C(=O)c2nc3ccc(Cl)cn3c2CNCC[C@@H]2C[C@@H]3C=C[C@H]2C3)C[C@H](C)O1	-16.4	-0.4	x	15.0	23.9*	1.0	16.6	14.8
Cc1cc(C(=O)N2CCc3c([nH]c4ccccc34)C2c2cccc(Cl)c2)nn1C (configuration not stated)	-18.8	2.8	x	61.0*	36.3*	-17.9	19.5	61.5*
COc1ccc(Cl)cc1NC(=O)c1ccco1	-18.7	1.8	3.2	3.5	1.4	-5.6	x	x
CC(=O)Oc1oc(-c2ccccc2)nc1C=Nc1ccccc1	-27.9	-0.5	-0.7	3.0	1.7	1.6	x	x
CN(C)Cc1ccc(F)cc1Sc1ccc(Cl)cc1Cl	-20.9	1.1	10.9	27.4	22.1*	-68.3	11.0	16.6
COc1ccc(C2=NOC(C(=O)NCc3ccc(F)cc3)C2)cc1OC (configuration not stated)	-12.5	1.5	8.7	-3.2	32.7*	-12.0	6.7	16.1
Nc1c(S(=O)(=O)c2ccccc2)c2nc3ccccc3nc2n1CCN1CCOCC1	-10.0	3.1	1.7	12.3	-4.6	-6.0	x	x
Cc1ccc(-n2cc(CNCC3CC(=O)N(C4CC4)C3)c(-c3cccc(C)c3)n2)cc1 (configuration not stated)	-29.2	0.1	x	8.7	21.8*	-39.7	10.0	16.5
COc1ccccc1-n1c2nc3ccccc3nc2c2c(=O)n(-c3cc(C)cc(C)c3)cnc21	-0.4	7.1	-2.1	39.8	-4.4	-7.6	x	x
Cc1ccc(NC(=O)CCSc2nnc(C)s2)cc1	3.1	1.3	1.6	-1.8	7.5	-13.2	x	x
FC(F)Oc1ccc(-c2csc(=Nc3cccnc3)n2CC2CCCO2)cc1 (configuration not stated)	-6.2	0.5	7.9	0.2	8.9	-2.8	x	x
CCCOc1ccc(C(=O)Nc2ccccc2[N+](=O)[O-])cc1	5.3	x	8.0	x	12.7	-32.5	x	x
O=C(Nc1ccc(F)cc1F)c1ccccc1-c1ccccc1	0.3	0.9	2.8	17.2	6.3	-17.6	x	x
SMILES	NPY2 pot ag	RAM inhibit	NPY-Y2 antag	WT yeast gro inh	NPY-Y1 antag	NPY-Y1 PAM-ag	NPY1 antag conf	NPY2 antag ctr
CC(=O)N(Cc1ccc(Br)cc1)c1cccc(C)c1C	2.0	-1.8	x	51.2	33.5*	-11.1	1.4	5.3
CSc1nsc(SCC(=O)Nc2nc3ccc(C)cc3s2)n1	-15.7	4.3	9.3	12.5	10.4	-4.0	x	x
CN(C)CCCOc1ccc(C(C)(C)c2ccccc2)cc1	-33.7	-1.4	12.9	36.9	22.8*	-48.8	14.3	22.5*
O=C(NNC(=O)C1CC=CCC1C(=O)O)c1cccs1 (configuration not stated)	11.1	-0.8	x	-7.0	1.7	-2.8	x	x
COc1ccc(Cl)cc1NC(=O)CNc1ccccc1CN(C)C1CCCCC1	-8.3	1.5	x	30.1	29.1*	-17.4	26.2*	20.1*
CCCOC(=O)C1C2C=CC(C3CC23)C1C(=O)OCC(=O)c1ccccc1 (configuration not stated)	-12.2	-0.2	7.5	0.6	4.2	4.2	x	x
O=C(O)CC(NCc1ccco1)C(=O)OCC1CCCO1 (configuration not stated)	5.0	1.7	1.6	8.2	-2.1	10.0	x	x
O=S(=O)(c1ccc(Br)cc1)n1c(Cc2ccccc2)nc2ccccc21	-3.9	0.7	3.8	-11.7	20.8*	2.8	3.1	4.2
COc1ccc(-c2nnc(SCC(=O)NC(C)c3ccccc3)o2)cc1 (configuration not stated)	-12.4	1.6	3.5	-1.3	2.0	-8.1	x	x
CCOC(=O)/C(C#N)=C1/C=C(C)NC(c2ccccc2O)=N1	18.0	6.8	2.0	-12.4	-5.8	20.4	x	x
Cc1nc(SCC(=O)NCc2ccc3c(c2)OCO3)c(C#N)c2c1CCCC2	1.5	3.0	13.1	-6.4	20.7*	-26.0	4.0	9.6
Fc1cccc(NC(=S)Nc2cccnc2)c1	-16.5	0.4	x	2.2	0.2	6.1	x	x
Cc1cc(C(=O)CSc2nc3ccccc3[nH]2)c(C)n1CC1CCCO1 (configuration not stated)	8.5	0.4	5.3	5.5	25.5*	-45.0	42.2*	16.4
CCc1nn2cc(-c3ccccc3)nc2s1	11.1	-1.0	1.2	18.9	27.7*	3.9	-1.3	0.0
c1ccc(COc2ccccc2CNC2CCCC2)cc1	0.1	1.9	x	7.2	31.8*	-14.1	4.4	5.3
C/C(=N/NC(=S)Nc1cccc(C)c1)c1cccc([N+](=O)[O-])c1	-4.9	1.5	x	55.5	1.4	-3.4	x	x
Cc1ccsc1C(=O)C1CCCN(Cc2cccn2-c2ccc(Cl)cn2)C1 (configuration not stated)	-24.5	1.3	x	28.2	40.6*	-35.7	41.7*	37.6*
CCOC(=O)CSCC(=O)Nc1nnc(-c2cccc([N+](=O)[O-])c2)s1	4.5	4.1	2.2	13.6	-4.7	-14.9	x	x
Cc1nn(-c2ccc(Cl)cc2)c2sc(C(=O)c3c(N)n(C)c(=O)n(C)c3=O)cc12	-1.0	2.6	0.0	-25.2	-1.4	1.4	x	x
